Values after ≈ are worked out from the molar mass of the structure shown.
Key:
Candida albicans [1] = assay: Antibiofilm activity against Candida albicans ATCC 10231 assessed as inhibition of mature biofilm formation by XTT reduction assay; assay type: functional
In short: (§1)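 Biofilm assay after Pierce et al., with compound applied either during biofilm formation or to 24 h pre-formed (mature) biofilm. Read-out is metabolic activity of cells in the biofilm by XTT reduction. BMIC50 is the lowest concentration giving a 50% drop relative to untreated growth control. Tested in triplicate, at least two experiments on separate dates; median reported.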

Candida albicans [2] = assay: Antibiofilm activity against Candida albicans ATCC 10231 assessed as inhibition of biofilm formation by XTT reduction assay; assay type: functional; in short: as §1
Candida albicans [3] = assay: Antifungal activity against planktonic form of Candida albicans ATCC 10231 by broth microdilution method; assay type: organism-based; conditions: in vitro
In short: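 CLSI M27-A3 broth microdilution. Cells grown on Sabouraud dextrose agar at 35°C for 24 h; final inoculum 1×10^3–5×10^3 cells/mL. Compounds from DMSO stocks, final DMSO below 1%, final range 256–0.25 µg/mL. Controls were DMSO 1% and fluconazole reference. MIC50 is the lowest concentration giving ≥50% growth inhibition. Three independent experiments in duplicate; median reported.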

Candida albicans [4] = assay: Antibiofilm activity against Candida albicans PMC 1042 assessed as inhibition of mature biofilm formation by XTT reduction assay; assay type: functional
In short: (§2)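 Biofilm method of Pierce et al. Biofilms were treated either during formation or once mature (24 h preformed). Metabolic activity of the cells within the biofilm was read by XTT reduction. BMIC50 is the lowest concentration giving a 50% drop in metabolic activity versus the untreated growth control. At least two experiments on separate dates, triplicate, reported as median.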

Candida albicans [5] = assay: Antibiofilm activity against Candida albicans PMC 1042 assessed as inhibition of biofilm formation by XTT reduction assay; assay type: functional; in short: as §2
Candida albicans [6] = assay: Antifungal activity against planktonic form of Candida albicans PMC 1042 by broth microdilution method; assay type: organism-based; conditions: in vitro
In short: (§3)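 Broth microdilution per CLSI M27-A3 and M27-S4. Strains were grown on Sabouraud dextrose agar at 35°C for 24 h. Final inoculum 1×10^3–5×10^3 cells/mL. Compounds were dissolved in DMSO (final <1%); 1% DMSO served as control. Final range 256–0.25 µg/mL. MIC50 is the lowest concentration giving ≥50% growth inhibition. Three independent experiments in duplicate, median; fluconazole as reference.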

Candida albicans [7] = assay: Antibiofilm activity against Candida albicans PMC 1082 assessed as inhibition of mature biofilm formation by XTT reduction assay; assay type: functional; in short: as §2
Candida albicans [8] = assay: Antibiofilm activity against Candida albicans PMC 1082 assessed as inhibition of biofilm formation by XTT reduction assay; assay type: functional; in short: as §2
Candida albicans [9] = assay: Antifungal activity against planktonic form of Candida albicans PMC 1082 by broth microdilution method; assay type: organism-based; conditions: in vitro; in short: as §3
Candida albicans [10] = assay: Antibiofilm activity against Candida albicans ATCC 10261 assessed as inhibition of mature biofilm formation by XTT reduction assay; assay type: functional; in short: as §2
Candida albicans [11] = assay: Antibiofilm activity against Candida albicans ATCC 10261 assessed as inhibition of biofilm formation by XTT reduction assay; assay type: functional; in short: as §2
Candida albicans [12] = assay: Antifungal activity against planktonic form of Candida albicans ATCC 10261 by broth microdilution method; assay type: organism-based; conditions: in vitro; in short: as §3
[13] = Toxicity in Galleria mellonella larvae assessed as larval survival at 500 ug/ml after 24 hrs relative to control
In short: (§4)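 Ten healthy larvae per group, stored at 15°C in the dark. Each got a 20 µL injection into the haemocoel via the last left proleg, with compound freshly made in sterile water containing <1% v/v DMSO. Larvae were incubated at 30°C and survival scored every 24 h; death was no movement on stimulation plus cuticle discolouration. Controls were untreated, pierced-only and vehicle. Mean % survival of two independent experiments.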

[14] = Toxicity in Galleria mellonella larvae assessed as larval survival at 100 ug/ml after 24 hrs relative to control; in short: as §4
[15] = Toxicity in Galleria mellonella larvae assessed as larval survival at 50 ug/ml after 24 hrs relative to control; in short: as §4
[16] = Toxicity in Galleria mellonella larvae assessed as larval survival at 10 ug/ml after 24 hrs relative to control; in short: as §4
[17] = Toxicity in Galleria mellonella larvae assessed as larval survival at 5 ug/ml after 24 hrs relative to control; in short: as §4
[18] = Toxicity in Galleria mellonella larvae assessed as larval survival at 500 ug/ml after 48 hrs relative to control; in short: as §4
[19] = Toxicity in Galleria mellonella larvae assessed as larval survival at 100 ug/ml after 48 hrs relative to control; in short: as §4
[20] = Toxicity in Galleria mellonella larvae assessed as larval survival at 50 ug/ml after 48 hrs relative to control; in short: as §4
[21] = Toxicity in Galleria mellonella larvae assessed as larval survival at 10 ug/ml after 48 hrs relative to control; in short: as §4
[22] = Toxicity in Galleria mellonella larvae assessed as larval survival at 5 ug/ml after 48 hrs relative to control; in short: as §4
[23] = Toxicity in Galleria mellonella larvae assessed as larval survival at 500 ug/ml after 72 hrs relative to control; in short: as §4
[24] = Toxicity in Galleria mellonella larvae assessed as larval survival at 100 ug/ml after 72 hrs relative to control; in short: as §4
[25] = Toxicity in Galleria mellonella larvae assessed as larval survival at 50 ug/ml after 72 hrs relative to control; in short: as §4
[26] = Toxicity in Galleria mellonella larvae assessed as larval survival at 10 ug/ml after 72 hrs relative to control; in short: as §4
[27] = Toxicity in Galleria mellonella larvae assessed as larval survival at 5 ug/ml after 72 hrs relative to control; in short: as §4
[28] = Toxicity in Galleria mellonella larvae assessed as larval survival at 1000 ug/ml after 24 hrs relative to control; in short: as §4
[29] = Toxicity in Galleria mellonella larvae assessed as larval survival at 1000 ug/ml after 48 hrs relative to control; in short: as §4
[30] = Toxicity in Galleria mellonella larvae assessed as larval survival at 1000 ug/ml after 72 hrs relative to control; in short: as §4

| Compound | MBIC50 (Candida albicans [1]) | MBIC50 (Candida albicans [2]) | MIC50 (Candida albicans [3]) | MBIC50 (Candida albicans [4]) | MBIC50 (Candida albicans [5]) | MIC50 (Candida albicans [6]) | MBIC50 (Candida albicans [7]) | MBIC50 (Candida albicans [8]) | MIC50 (Candida albicans [9]) | MBIC50 (Candida albicans [10]) | MBIC50 (Candida albicans [11]) | MIC50 (Candida albicans [12]) | survival at 24 h [13] | survival at 24 h [14] | survival at 24 h [15] | survival at 24 h [16] | survival at 48 h [18] | survival at 48 h [19] | survival at 48 h [20] | survival at 48 h [21] | also measured |
| --- | --- | --- | --- | --- | --- | --- | --- | --- | --- | --- | --- | --- | --- | --- | --- | --- | --- | --- | --- | --- | --- |
| c1ccc2cc(CNCCc3c[nH]c4ccccc34)ccc2c1 | 2 µg/mL | 8 µg/mL | 16 µg/mL (≈ 53.3 µM) | 2 µg/mL | 8 µg/mL | 128 µg/mL (≈ 426 µM) | 2 µg/mL | 8 µg/mL | 32 µg/mL (≈ 107 µM) | 8 µg/mL | 8 µg/mL | 32 µg/mL (≈ 107 µM) | 100% | 100% | 90% | 100% | 100% | 100% | 90% | 100% | survival at 24 h [17]: 100%; survival at 48 h [22]: 100%; survival at 72 h [23]: 100%; survival at 72 h [24]: 100%; survival at 72 h [25]: 90%; survival at 72 h [26]: 100%; survival at 72 h [27]: 100% |
| Brc1ccc(CNCCc2c[nH]c3ccccc23)cc1 | 8 µg/mL | 8 µg/mL | 64 µg/mL (≈ 194 µM) | 2 µg/mL | 8 µg/mL | 16 µg/mL (≈ 48.6 µM) | 4 µg/mL | 8 µg/mL | 32 µg/mL (≈ 97.2 µM) | 8 µg/mL | 8 µg/mL | 32 µg/mL (≈ 97.2 µM) | 100% | 100% | 100% | 100% | 100% | 100% | 100% | 100% | survival at 24 h [17]: 100%; survival at 48 h [22]: 100%; survival at 72 h [23]: 100%; survival at 72 h [24]: 100%; survival at 72 h [25]: 100%; survival at 72 h [26]: 100%; survival at 72 h [27]: 100% |
| CC(C)Cc1ccc(C(C)C(=O)NCCc2c[nH]c3ccccc23)cc1 (stereo not drawn) | 8 µg/mL | 16 µg/mL | > 128 µg/mL | 2 µg/mL | 8 µg/mL | > 256 µg/mL | 4 µg/mL | 8 µg/mL | > 256 µg/mL | 8 µg/mL | 8 µg/mL | > 256 µg/mL | 100% | 100% | 100% | 100% | 100% | 100% | 100% | 100% | survival at 72 h [23]: 100%; survival at 72 h [24]: 100%; survival at 72 h [25]: 100%; survival at 72 h [26]: 100%; survival at 24 h [28]: 100%; survival at 48 h [29]: 100%; survival at 72 h [30]: 100% |
| c1ccc2c(CCNCc3ccc(CNCCc4c[nH]c5ccccc45)cc3)c[nH]c2c1 | 8 µg/mL | 16 µg/mL | > 128 µg/mL | 2 µg/mL | 8 µg/mL | > 256 µg/mL | 4 µg/mL | 8 µg/mL | > 256 µg/mL | 4 µg/mL | 4 µg/mL | 256 µg/mL (≈ 606 µM) | 100% | 100% | 100% | 100% | 100% | 100% | 90% | 100% | survival at 24 h [17]: 100%; survival at 48 h [22]: 100%; survival at 72 h [23]: 100%; survival at 72 h [24]: 100%; survival at 72 h [25]: 90%; survival at 72 h [26]: 100%; survival at 72 h [27]: 100% |

Source: ChEMBL document CHEMBL4400512, “Searching for new agents active against Candida albicans biofilm: A series of indole derivatives, design, synthesis and biological evaluation” (Eur J Med Chem, 2019)
